The record followed here is ChEMBL document CHEMBL1817554, “Design of HIV-1 protease inhibitors with C3-substituted hexahydrocyclopentafuranyl urethanes as P2-ligands: synthesis, biological evaluation, and protein-ligand X-ray crystal structure” (J Med Chem, 2011).

One may read the Ki as the dissociation constant of the complex between target and ligand, obtained from inhibition or displacement. A word on the IC50: it is the concentration that inhibits the measured activity by half.

The target in one experiment is Protease (Human immunodeficiency virus 1, UniProt Q9YQ12). Briefly: Inhibition of Human immunodeficiency virus 1 protease assessed as release of fluorescent N-terminal tripeptide using fluorogenic substrate by continuous fluorometric assay.
Sequence of Protease (Q9YQ12 whole entry): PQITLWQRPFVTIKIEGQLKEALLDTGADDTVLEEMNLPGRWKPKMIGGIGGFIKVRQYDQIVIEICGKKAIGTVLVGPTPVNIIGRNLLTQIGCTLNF
Experiment [1] concerns Human immunodeficiency virus 1. Briefly: Antiviral activity against Human immunodeficiency virus 1 LAI infected in human MT2 cells by MTT assay. (Tetrazolium dyes change colour on reduction, which living cells bring about.)
In experiment [2] the test system is Human immunodeficiency virus 1. Briefly: Antiviral activity against wild type Human immunodeficiency virus 1 ERS104pre infected in PHA-stimulated human PBMC assessed as inhibition of p24 Gag protein production. It counts as functional, organism-based. The essentials:
(§1)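 PHA-stimulated PBMCs served as target cells, and inhibition of p24 Gag protein production was the end point. Fold change was taken against the wild-type HIV-1ERS104pre IC50. Each assay was run in duplicate or triplicate. Values are means (±1 standard deviation) from three independent experiments.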

For experiment [3], the system named is Human immunodeficiency virus 1. Briefly: Antiviral activity against multidrug-resistant Human immunodeficiency virus 1 MDR/TM harboring protease L10I, K14R, R41K, M46L, I54V, L63P, A71V, V82A, L90M, I93L mutation infected in PHA-stimulated human PBMC assessed as inhibition of p24 Gag protein production. It is filed as functional, organism-based. The essentials: as §1

Experiment [4] deals with Human immunodeficiency virus 1. Briefly: Antiviral activity against multidrug-resistant Human immunodeficiency virus 1 MDR/C harboring protease L10I, I15 V, K20R, L24I, M36I, M46L, I54V, I62 V, L63P, K70Q, V82A, L89 M mutation infected in PHA-stimulated human PBMC assessed as inhibition of p24 Gag protein production. It counts as functional, organism-based. Put shortly:
as §1

For experiment [5], the system named is Human immunodeficiency virus 1. Briefly: Antiviral activity against multidrug-resistant Human immunodeficiency virus 1 subtype B harboring protease L10I, L33I, M36I, M46I, F53L, K55R, I62 V, L63P, A71 V, G73S, V82A, L90M, I93L mutation infected in PHA-stimulated human PBMC assessed as inhibition of p24 Gag protein production. It is filed as functional, organism-based. Put shortly: as §1

Experiment [6] concerns Human immunodeficiency virus 1. Briefly: Antiviral activity against multidrug-resistant Human immunodeficiency virus 1 MDR/G harboring protease L10I, V11I, T12E, I15 V, L19I, R41K, M46L, L63P, A71T, V82A, L90 M mutation infected in PHA-stimulated human PBMC assessed as inhibition of p24 Gag protein production. It counts as functional, organism-based. Put shortly:
as §1

Experiment [7] has as its system Human immunodeficiency virus 1. Description: Ratio of IC50 for Human immunodeficiency virus 1 MDR/G to IC50 for wild-type Human immunodeficiency virus 1 ERS104pre. It counts as functional. The essentials: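 Antiviral IC50s measured against each multidrug-resistant clinical isolate and wild-type HIV-1ERS104pre in PHA-stimulated PBMCs as target cells, with inhibition of p24 Gag production as the end point. The fold change is the isolate IC50 divided by the wild-type IC50. Assays were run in duplicate or triplicate; values are means (±1 SD) of three independent experiments.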

The subject of experiment [8] is Human immunodeficiency virus 1. Briefly: Ratio of IC50 for Human immunodeficiency virus 1 MDR/C to IC50 for wild-type Human immunodeficiency virus 1 ERS104pre. It is filed as functional.
Experiment [9] has as its system Human immunodeficiency virus 1. Description: Ratio of IC50 for Human immunodeficiency virus 1 MDR/TM to IC50 for wild-type Human immunodeficiency virus 1 ERS104pre. It counts as functional.
In experiment [10] the test system is Human immunodeficiency virus 1. Description: Ratio of IC50 for Human immunodeficiency virus 1 MDR/B to IC50 for wild-type Human immunodeficiency virus 1 ERS104pre. It counts as functional.

On to `CC(C)CN(C[C@@H](O)[C@H](Cc1ccccc1)NC(=O)O[C@@H]1C[C@@H]2[C@@H](O)CO[C@@H]2C1)S(=O)(=O)c1ccc(N)cc1`, for which the Ki at Protease is 0.006 nM. Also, the IC50 in experiment [1] is 36 nM.

On to `COc1ccc(S(=O)(=O)N(CC(C)C)C[C@@H](O)[C@H](Cc2ccccc2)NC(=O)O[C@@H]2C[C@@H]3[C@H](C)CO[C@@H]3C2)cc1`, for which the Ki at Protease is 0.16 nM. For the same compound, 25 nM corresponded to half-maximal inhibition in experiment [1] (IC50).

With `CC(C)CN(C[C@@H](O)[C@H](Cc1ccccc1)NC(=O)O[C@@H]1C[C@@H]2[C@H](O)CO[C@@H]2C1)S(=O)(=O)c1ccc(CO)cc1`, the Ki on Protease was found to be 0.06 nM. Further, in experiment [1], the IC50 came out at 19 nM.

For the compound `COc1ccc(S(=O)(=O)N(CC(C)C)C[C@@H](O)[C@H](Cc2ccccc2)NC(=O)O[C@@H]2C[C@@H]3[C@@H](C)CO[C@@H]3C2)cc1`, the Ki at Protease came to 0.017 nM.

`COc1ccc(S(=O)(=O)N(CC(C)C)C[C@@H](O)[C@H](Cc2ccccc2)NC(=O)O[C@@H]2C[C@@H]3[C@@H](O)CO[C@@H]3C2)cc1`: the IC50 in experiment [2] is 2.9 nM; in experiment [3] it was 3.1 nM; in experiment [4], 22 nM; in [1], 2.9 nM; in experiment [5] it was 29 nM; in [6], 4.5 nM.

As for `CC(C)CN(C[C@@H](O)[C@H](Cc1ccccc1)NC(=O)O[C@H]1CCOC1)S(=O)(=O)c1ccc(N)cc1`, the “Ratio IC50” value in experiment [7] is 12; in experiment [8], 9; in experiment [9], 6; in experiment [10], 31. Further, the IC50 was determined as 190 nM in experiment [3], 260 nM in experiment [4], 930 nM in experiment [5] and 380 nM in experiment [6].

In the case of `COc1ccc(S(=O)(=O)N(CC(C)C)C[C@@H](O)[C@H](Cc2ccccc2)NC(=O)O[C@@H]2C[C@@H]3[C@@H](OC)CO[C@@H]3C2)cc1`, the Ki at Protease was 0.006 nM. The compound further showed an IC50 in experiment [1] of 3.4 nM.

As for `COc1ccc(S(=O)(=O)N(CC(C)C)C[C@@H](O)[C@H](Cc2ccccc2)NC(=O)O[C@@H]2C[C@@H]3[C@H](O)CO[C@@H]3C2)cc1`, the IC50 in experiment [2] was 20 nM; in experiment [3] it was 41 nM; in experiment [4] it was greater than 1000 nM; in experiment [1], 7 nM; in experiment [5] it was greater than 1000 nM; in experiment [6], 270 nM. On Protease, the Ki came out at 0.077 nM.

For `COc1ccc(S(=O)(=O)N(CC(C)C)C[C@@H](O)[C@H](Cc2ccccc2)NC(=O)O[C@@H]2C[C@@H]3[C@H](OC)CO[C@@H]3C2)cc1`, at Protease, the Ki worked out at 0.39 nM. This compound also gave an IC50 in experiment [1] of 37 nM.

As for `COc1ccc(S(=O)(=O)N(CC(C)C)C[C@@H](O)[C@H](Cc2ccccc2)NC(=O)O[C@@H]2C[C@@H]3[C@H](N(C)C)CO[C@@H]3C2)cc1`, the Ki on Protease was 12.5 nM.

For `CC(C)CN(C[C@@H](O)[C@H](Cc1ccccc1)NC(=O)O[C@@H]1C[C@@H]2[C@H](O)CO[C@@H]2C1)S(=O)(=O)c1ccc(N)cc1`, the Ki at Protease is 0.079 nM. For the same compound, the IC50 in [1] was determined as 25 nM.

As to `COc1ccc(S(=O)(=O)N(CC(C)C)C[C@@H](O)[C@H](Cc2ccccc2)NC(=O)O[C@@H]2C[C@@H]3C(=O)CO[C@@H]3C2)cc1`, the Ki on Protease worked out at 0.95 nM. In experiment [1], this compound gave an IC50 of 14 nM.
